# Screens (PubChem BioAssay)
# ARFGAP1 inhibitor: inhibitors of rat ARFGAP1 GAP activity, primary screen, biochemical, fluorescence polarization, GDP tracer | ADP-ribosylation factor GTPase-activating protein 1 (Rattus norvegicus), Q62848 | Arfgap1-stimulated ARF1 GTP hydrolysis, GDP FP detection | inhibition, % at 16.5 µM | actives 0.26% (n = 360,000) | AID 651572, 2012;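 active = inhibition above a per-plate limit, mean inhibition of low control wells plus 3 SD, cut at about 25% in these data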;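 note: 0% = DMSO wells with enzyme and 100% = wells lacking Arfgap1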
#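 Repeats: one replicate per compound; assay system: rat Arfgap1 catalytic domain, aa 1-136; times: enzyme reaction 120 min at 25 °C after 20 min preincubation; detection: FP of antibody-bound GDP Alexa 633 tracer, ex 620/em 688 nm; benchmarks: high control wells lacking Arfgap1, low control full reaction with DMSO; reagent: human ARF1(Δ1-17)-GTP substrate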
# pPAFAH FP inh: pPAFAH enzyme inhibitors, primary screen, biochemical, fluorescence polarization, human; Platelet-activating factor acetylhydrolase (Homo sapiens), Q13093; recombinant pPAFAH, FP-rhodamine probe fluorescence polarization; inhibition, % at 3.39 µM; actives 1.5% (n = 330,000); AID 463082, 2010;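 active = inhibition above the mean inhibition across the screen plus 3 SD, cut at about 25% in these data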;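 note: inhibitors block binding of the rhodamine activity-based probe so polarization drops; 0% = enzyme with DMSO and 100% = wells lacking pPAFAH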
# Target sequence (Q13093 whole entry, looked up): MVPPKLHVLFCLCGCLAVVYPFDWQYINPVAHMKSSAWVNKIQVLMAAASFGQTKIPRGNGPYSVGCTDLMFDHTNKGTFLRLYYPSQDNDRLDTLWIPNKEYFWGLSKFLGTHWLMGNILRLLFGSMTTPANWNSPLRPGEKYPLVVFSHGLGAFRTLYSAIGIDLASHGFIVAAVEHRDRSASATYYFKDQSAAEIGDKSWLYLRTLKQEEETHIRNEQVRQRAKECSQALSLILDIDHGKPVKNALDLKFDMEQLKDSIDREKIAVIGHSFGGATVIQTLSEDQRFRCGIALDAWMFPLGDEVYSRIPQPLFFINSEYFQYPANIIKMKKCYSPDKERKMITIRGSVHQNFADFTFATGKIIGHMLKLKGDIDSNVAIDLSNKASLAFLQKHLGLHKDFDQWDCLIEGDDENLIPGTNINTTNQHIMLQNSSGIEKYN
# ASAP1 inh: inhibitors of human ASAP1 ArfGAP activity, primary screen, biochemical, fluorescence polarization; Arf-GAP with SH3 domain, ANK repeat and PH domain-containing protein 1 (Homo sapiens), …; inhibition, % at 16.5 µM; AID 624377, 2012; actives 0.19% (n = 360,000); ASAP1-stimulated ARF1 GTP hydrolysis, GDP FP detection; in the data active = inhibition above about 25%;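 note: 0% = vehicle with enzyme and substrate and 100% = no enzyme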
# PAFAH2 inh: PAFAH2 enzyme inhibitors, primary screen, biochemical, fluorescence polarization, human | inhibition, % at 3.39 µM | actives 0.99% (n = 340,000) | recombinant PAFAH2, FP-rhodamine activity probe;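 active = inhibition above the mean over all tested compounds plus 3 SD, cut at about 30% in these data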;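 note: inhibitors block probe labeling of enzyme so polarization drops; 0% = enzyme with DMSO and 100% = wells lacking PAFAH2 protein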
# PAFAH1B3 FP inh: PAFAH1B3 enzyme inhibitors, primary screen, biochemical, fluorescence polarization, human; Platelet-activating factor acetylhydrolase IB subunit alpha1 (Homo sapiens), Q15102; recombinant PAFAH1B3, FP-rhodamine probe; inhibition, % at 3.39 µM; actives 0.28% (n = 340,000); AID 492972, 2010;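 active = inhibition above the screen-wide average of all tested compounds plus 3 SD, cut at about 25% in these data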;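 note: 0% = enzyme with DMSO only and 100% = wells lacking PAFAH1B3 protein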
# PAFAH1B2 inh: PAFAH1B2 enzyme inhibitors, primary screen, biochemical, fluorescence polarization, human. AID 492953, 2010. actives 1.2% (n = 340,000). inhibition, % at 3.39 µM. recombinant PAFAH1B2, FP-rhodamine activity probe. Platelet-activating factor acetylhydrolase IB subunit alpha2 (Homo sapiens), P68402;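 active = inhibition above the mean of all tested compounds plus 3 SD, cut at about 24% in these data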;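 note: 0% = enzyme with DMSO and 100% = wells lacking PAFAH1B2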
# Target sequence (P68402 whole entry, looked up): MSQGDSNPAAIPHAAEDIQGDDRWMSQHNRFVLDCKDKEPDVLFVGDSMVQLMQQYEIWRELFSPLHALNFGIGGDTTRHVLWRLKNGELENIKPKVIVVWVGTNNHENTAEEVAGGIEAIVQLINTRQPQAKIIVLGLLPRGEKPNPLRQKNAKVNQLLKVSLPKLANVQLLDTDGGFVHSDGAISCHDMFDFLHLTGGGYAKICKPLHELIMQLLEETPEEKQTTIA
# pPAFAH confirm: pPAFAH (PLA2G7) enzyme inhibitors, confirmation, biochemical, fluorescence polarization, human | inhibition, % at 3.39 µM | AID 463230, 2010 | actives 72% (n = 2,300) | recombinant pPAFAH, FP-Rh probe fluorescence polarization | shares compounds with pPAFAH FP inh;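 active = mean inhibition of the triplicate above the hit cutoff set for the earlier primary screen, cut at about 25% in these data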;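 note: 0% = enzyme with DMSO and 100% = wells lacking pPAFAH enzyme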
# * marks the source's active call; other numbers are inactive results; nt = no result shown; ! = a repeat was not active. Most compounds without a hit are left out; they make up all but 2.8% or so of the library.
SMILES,ARFGAP1 inhibitor,pPAFAH FP inh,ASAP1 inh,PAFAH2 inh,PAFAH1B3 FP inh,PAFAH1B2 inh,pPAFAH confirm
COc1cc(NC(=O)c2ccccc2)c(OC)cc1NC(=O)Cc1cccs1,-6,46*,-9,nt,nt,nt,21
O=C(CSc1nnc(CNC(=O)c2c(F)cccc2F)o1)c1ccc(Cl)cc1,-5,nt,-1,nt,nt,nt,nt
O=C(COC(=O)Cc1ccccc1[N+](=O)[O-])NCc1ccccc1Cl,-5,-2,9,6,9,3,nt
CCOc1ccc(OCCC(=O)OCC(=O)Nc2ccc(N3CCOCC3)cc2)cc1,0,35*,12,-15,11,-7,23
Cc1cc(S(=O)(=O)Nc2ccc3ccccc3c2)c(C)s1,-9,5,16,-6,0,2,nt
CCN(CC)S(=O)(=O)c1ccc(C(=O)NNC(=O)c2csc(N3CCOCC3)n2)cc1,8,48*,-2,5,13,-1,5
CC1CCCC(C)N1/N=C/c1ccc(O)c(O)c1 (stereo unspecified),-3,45*,11,5,13,4,11
COc1ccccc1NC(=O)Nc1ccc(C(N)=O)cc1,-1,42*,3,-1,0,2,-1
OC(CNCC1CCCO1)Cn1c2ccc(Cl)cc2c2cc(Cl)ccc21 (stereo unspecified),5,41*,-4,-13,-6,1,34*
CN(c1cccc(NC(=O)c2ccc(Cl)c(S(=O)(=O)N3CCOCC3)c2)c1)S(C)(=O)=O,1,nt,6,0,11,-2,nt
O=c1cc(CO)[nH]nc1CO,-10,nt,2,nt,nt,nt,nt
CCCCOc1cc(NCc2ccccc2)c2ncn(C(C)C)c2c1,16,36*,6,12,12,7,39*
O=S(=O)(NC(CO)Cc1ccccc1)c1cc(Cl)ccc1F (stereo unspecified),9,nt,7,-3,3,15,nt
COc1cc(NC(=O)CSc2nnc(-c3cc(C)on3)o2)cc(OC)c1,10,-5,4,4,0,4,nt
CCOC(=O)c1oc2ccccc2c1NC(=O)CCl,-14,2,7,6,9,-2,nt
CCC(CC)C(=O)Nc1cc(OC)c(OC)cc1C(=O)O,0,0,-4,-1,2,4,nt
COC(=O)c1ccc(-n2c(C)cc(C(=O)CSc3cccc[n+]3[O-])c2C)cc1,2,16,4,2,6,2,nt
Cc1ccc(OCCC(=O)OCC(=O)NNC(=O)c2ccccc2)cc1,3,22,7,3,8,-1,nt
COc1ccccc1Cc1c(-c2ccco2)nc2c3ccccc3ccn12,0,nt,12,nt,nt,nt,nt
CN1CCN(CCCN2c3ccccc3Sc3ccc(Cl)cc32)CC1,-7,45*,3,5,8,1,42*
COc1cc2cc(C(=O)N(C)C3CCS(=O)(=O)C3)[nH]c2cc1OC (stereo unspecified),-18,-1,7,2,9,-1,nt
COc1cc(OC)cc(-c2c(-c3cccs3)c3cc(-c4ccc(OCc5ccccc5)cc4)ccc3n2C)c1,0,45*,-4,1,0,-3,4
Cc1c(N=C2NC(=O)/C(=C/c3ccc(O)cc3)S2)c(=O)n(-c2ccccc2)n1C,-10,7,-10,6,14,-1,nt
CCOC(=O)C1=C(C)N(C[C@@H]2CC[C@@H](Cc3ccc(-c4ccccc4)cc3)O2)C(=O)NC1c1ccc(SCc2ccco2)c([N+](=O)[O-])c1 (stereo partly specified),6,56*,-20,5,0,1,25*
O=C(Nc1ccccc1Cl)Nc1ccnn1C1CCN(C(=O)C2CCOC2)CC1 (stereo unspecified),10,nt,-7,nt,nt,nt,nt
SMILES,ARFGAP1 inhibitor,pPAFAH FP inh,ASAP1 inh,PAFAH2 inh,PAFAH1B3 FP inh,PAFAH1B2 inh,pPAFAH confirm
CCOC(=O)/C=C/C(=O)OCC(=O)Nc1ccc(Cl)cn1,-1,2,-1,-2,-1,-6,nt
CCCCOc1ccc(Nc2cc(Cl)ccc2C(=O)O)cn1,1,57*,-8,9,12,6,41*
O=C(NCCO)c1ccc2nc(-c3ccco3)c(-c3ccco3)nc2c1,-7,39*,1,31*,40*,19,11
COc1cccc(-c2nc(SCC(=O)Nc3nc(-c4ccccc4)c(C)s3)[nH]c(=O)c2C#N)c1,5,-3,12,-11,-7,16,nt
Cc1ccc(S(=O)(=O)/N=C2\C=C(NS(=O)(=O)c3ccccc3)C(=O)c3ccccc32)c(C)c1,-4,nt,-8,20,-10,1,nt
COc1ccc(Cc2nnc(NC(=O)Cc3cccs3)s2)cc1OC,2,36*,3,15,10,0,17
c1coc(-c2nc3ccccc3nc2-c2ccco2)c1,-6,44*,-3,40*,26*,23,11
O=[N+]([O-])c1cc(/C=N/Nc2nc3ccccc3[nH]2)c(O)cc1O,-1,40*,17,nt,nt,nt,34*
O=C(/C=C/c1cc[n+](CC(=O)c2ccc3cccc4c3c2CC4)cc1)c1ccc2cccc3c2c1CC3,nt,71*,nt,22,2,-5,86*
CCC1(C)CC(c2csc(N)n2)CCO1 (stereo unspecified),6,1,-4,-7,2,1,nt
Cc1cc(=O)[nH]c(SCC(=O)Nc2ccc(F)cc2)c1C#N,-4,2,4,nt,nt,nt,nt
O=C(NC1CCCC1)c1ccc2nc(-c3ccco3)c(-c3ccco3)nc2c1,nt,68*,nt,38*,14,16,34*
O=C(CCc1ccccc1)NNC(=S)NC(=O)c1ccccc1,6,41*,-10,4,9,11,-8
CN(C)S(=O)(=O)c1ccc(N2CCCC2)c(C(=O)NNC(=O)COc2ccccc2F)c1,-2,3,15,4,1,-1,nt
Cc1noc(C)c1C(=O)Nc1ccc(-c2nnc3n2CCCCC3)cc1,13,2,-4,-1,12,3,nt
Cc1ccc(-c2cc(-c3ccc(C)o3)nc(N)c2C#N)cc1,-5,22,4,3,3,4,nt
O=C(Nc1cnc2ccccc2c1)c1ccncc1,-7,52*,10,0,4,4,5
COc1ccccc1NC(=O)CSc1nc(O)cc(=O)n1-c1ccccc1OC,3,43*,-11,-3,6,-3,0
